Assay results: publication PMC3921099 (Neurochemical research, 2013)
Values belong to the compound of their own block, whether it stands above or below them.

Legend:
α1β3δ receptors = α1β3δ receptors (Rattus norvegicus, UniProt P62813+P63079); assay: Two electrode voltage clamp in Xenopus oocytes, modulation of GABA current; type: cell-based; conditions: for stimulation of GABA EC3: 10 μM concentration
How it was run: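 α1β3δ receptors from rat cRNAs injected at 3:1:5 into Xenopus oocytes, expressed ≥24 h. Two-electrode clamp at −60 mV, room temperature. GABA concentration–response curves (including 1 μM and 1 mM GABA) recorded with and without 10 μM test compound, currents normalised to maximum evoked current. Hill fits. Curves with and without modulator compared by paired Student's t test, P<0.05, n = 4.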

α1β2δ receptors = α1β2δ receptors (Rattus norvegicus, UniProt P62813+P63138); assay: Two electrode voltage clamp in Xenopus oocytes, modulation of GABA EC3 current; type: cell-based
How it was run: (§1)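 Oocytes injected with rat α, β and δ cRNAs (3:1:5, 2.5–4 ng total) and held ≥24 h at 18 °C before collagenase defolliculation. Voltage clamped at −60 mV, room temperature, perfused 6 ml/min with Ringer (pH 7.4). GABA EC3 (3–7 % of individual maximum) co-applied with test compound after 30 s pre-application, 0.1 % DMSO final. Concentration–response fit with Hill equation, bottom fixed at 100 %. Mean ± SEM, ≥3 oocytes, ≥2 batches.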

α1β3 receptors [1] = target: T1, α1β3 receptors (Rattus norvegicus, UniProt P62813+P63079); assay: Two electrode voltage clamp in Xenopus oocytes, modulation of GABA EC3 current; type: cell-based
How it was run: (§2)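 Rat α and β3 cRNAs (capped, polyadenylated) injected at 1:1 into Xenopus oocytes, 2.5–4 ng per oocyte, at least 24 h at 18 °C, then defolliculated. Two-electrode voltage clamp at −60 mV, room temperature, in Xenopus Ringer (pH 7.4). GABA titrated to 3–7 % of each oocyte's maximum (EC3). Test compound (0.1 % DMSO final) pre-applied 30 s, then co-applied with GABA until peak. Washout up to 15 min between applications. Responses are % of the GABA control. Mean ± SEM from ≥3 oocytes, ≥2 batches.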

α1β3γ2 receptors [2] = target: T2, α1β3γ2 receptors (Rattus norvegicus, UniProt P62813+P63079); assay: Two electrode voltage clamp in Xenopus oocytes, modulation of GABA EC3 current; type: cell-based; conditions: GABA alone
α5β3 receptors = α5β3 receptors (Rattus norvegicus, UniProt P19969+P63079); assay: Two electrode voltage clamp in Xenopus oocytes, modulation of GABA EC3 current; type: cell-based; conditions: 10 μM
How it was run: as §2

α6β3δ receptors = α6β3δ receptors (Rattus norvegicus, UniProt P30191+P63079); assay: Two electrode voltage clamp in Xenopus oocytes, modulation of GABA EC3 current; type: cell-based; conditions: 10 μM concentration
How it was run: as §1

α2β3 receptors = α2β3 receptors (Rattus norvegicus, UniProt P23576+P63079); assay: Two electrode voltage clamp in Xenopus oocytes, modulation of GABA EC3 current; type: cell-based; conditions: 10 μM concentration
How it was run: as §2

α1S204Cβ3δ receptors [3] = assay: Two electrode voltage clamp, steric hindrance; type: cell-based, rat; conditions: 10 μM, MTSEA-biotin treated
α1S204Cβ3δ receptors [4] = target: α1S204Cβ3δ receptors (Rattus norvegicus, UniProt P62813+P63079, S231C); assay: Two electrode voltage clamp, steric hindrance; type: cell-based; conditions: 10 μM, without MTSEA-biotin
[5] = target: benzodiazepine binding site of α1β3γ2 receptors; conditions: read-out: IC50 of [3H]Ro15-1788 binding; cited from earlier work
α3β3 receptors = α3β3 receptors (Rattus norvegicus, UniProt P20236+P63079); assay: Two electrode voltage clamp in Xenopus oocytes, modulation of GABA EC3 current; type: cell-based; conditions: 10 μM concentration
How it was run: as §2

α1S204Cβ3Q64C receptors = α1S204Cβ3Q64C receptors (Rattus norvegicus, UniProt P62813+P63079, Q89C/S231C); assay: Two electrode voltage clamp, steric hindrance; type: cell-based
How it was run: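 Oocytes expressing rat α1S204C with β3Q64C (1:1 cRNA) were defolliculated, then immersed 3 min in freshly made 2 mM MTSEA-biotin in Ringer containing GABA EC3, washed 5 min and recorded the same day. Two-electrode clamp at −60 mV with GABA EC3 plus test compound, compared with untreated oocytes. Mean ± SEM, n = 3–4.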

α1β1δ receptors = α1β1δ receptors (Rattus norvegicus, UniProt P15431+P62813); assay: Two electrode voltage clamp in Xenopus oocytes, modulation of GABA EC3 current; type: cell-based
How it was run: as §1

α6β3γ2 receptors [6] = target: T3, α6β3γ2 receptors (Rattus norvegicus, UniProt P30191+P63079); assay: Two electrode voltage clamp in Xenopus oocytes, modulation of GABA EC3 current; type: cell-based; conditions: 10 μM concentration
How it was run: (§3)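 Rat αxβ3γ2 cRNAs injected into Xenopus oocytes at a 1:1:5 ratio, 2.5–4 ng total, incubated at least 36 h at 18 °C before defolliculation. Two-electrode clamp at −60 mV, room temperature, Ringer pH 7.4. GABA at EC3 (3–7 % of the cell's maximum current). Test compound (0.1 % DMSO) pre-applied 30 s, then co-applied with GABA to peak. Effects are % of GABA EC3 current. Mean ± SEM, ≥3 oocytes from ≥2 batches.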

α1β3Q64Cδ receptors = α1β3Q64Cδ receptors (Rattus norvegicus, UniProt P62813+P63079, Q89C); assay: Two electrode voltage clamp, steric hindrance; type: cell-based; conditions: 10 μM
How it was run: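 α1, β3Q64C and δ cRNAs injected at 3:1:5. Defolliculated oocytes were exposed 3 min to freshly prepared 2 mM MTSEA-biotin in Ringer with GABA EC3, rinsed 5 min and used the same day. Untreated oocytes served as comparison. GABA EC3 response to 10 μM test compound measured by two-electrode clamp at −60 mV. Treated and untreated groups compared by unpaired Student's t test, P<0.05.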

α1β3 receptors [7] = target: T1, α1β3 receptors; conditions: 10 μM concentration; cited from earlier work
α4β3δ receptors = α4β3δ receptors (Rattus norvegicus, UniProt P28471+P63079); assay: Two electrode voltage clamp in Xenopus oocytes, modulation of GABA EC3 current; type: cell-based
How it was run: as §1

α4β3γ2 receptors [8] = target: T4, α4β3γ2 receptors (Rattus norvegicus, UniProt P28471+P63079); assay: Two electrode voltage clamp in Xenopus oocytes, modulation of GABA EC3 current; type: cell-based; conditions: 10 μM concentration
How it was run: as §3

αβδ receptors = assay: Two electrode voltage clamp, DS2 test for incorporation of the delta subunit; type: cell-based, rat; conditions: 10 μM DS2 (experiments not shown)
How it was run: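 Expression of δ checked in every oocyte injected with α, β and δ cRNAs: GABA-induced current tested with addition of 10 μM DS2, under two-electrode voltage clamp at −60 mV, room temperature, in Xenopus Ringer.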

α4β3γ2 receptors [9] = target: T4, α4β3γ2 receptors; conditions: cited from earlier work
α1β3γ2 receptors [10] = target: T2, α1β3γ2 receptors; conditions: 10 μM concentration; cited from earlier work
α6β3γ2 receptors [11] = target: T3, α6β3γ2 receptors; conditions: 10 μM concentration; cited from earlier work
[12] = α1β3δ receptors, LAU 157 up to 30 μM (experiments not shown)

α1β2δ receptors, sequence (P62813 28-455): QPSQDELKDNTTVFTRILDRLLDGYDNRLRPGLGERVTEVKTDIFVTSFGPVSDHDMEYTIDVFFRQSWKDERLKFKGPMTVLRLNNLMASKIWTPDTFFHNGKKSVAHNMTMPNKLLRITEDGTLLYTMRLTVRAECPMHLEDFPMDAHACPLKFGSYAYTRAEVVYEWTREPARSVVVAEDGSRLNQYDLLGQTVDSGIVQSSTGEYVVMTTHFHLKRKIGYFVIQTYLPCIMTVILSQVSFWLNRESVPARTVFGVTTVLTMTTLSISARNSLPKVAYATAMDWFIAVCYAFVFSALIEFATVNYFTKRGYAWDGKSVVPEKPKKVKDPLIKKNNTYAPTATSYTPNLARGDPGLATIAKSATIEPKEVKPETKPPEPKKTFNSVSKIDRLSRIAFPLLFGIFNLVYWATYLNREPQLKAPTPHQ
α1β2δ receptors, sequence (P63138 25-474 limits assumed): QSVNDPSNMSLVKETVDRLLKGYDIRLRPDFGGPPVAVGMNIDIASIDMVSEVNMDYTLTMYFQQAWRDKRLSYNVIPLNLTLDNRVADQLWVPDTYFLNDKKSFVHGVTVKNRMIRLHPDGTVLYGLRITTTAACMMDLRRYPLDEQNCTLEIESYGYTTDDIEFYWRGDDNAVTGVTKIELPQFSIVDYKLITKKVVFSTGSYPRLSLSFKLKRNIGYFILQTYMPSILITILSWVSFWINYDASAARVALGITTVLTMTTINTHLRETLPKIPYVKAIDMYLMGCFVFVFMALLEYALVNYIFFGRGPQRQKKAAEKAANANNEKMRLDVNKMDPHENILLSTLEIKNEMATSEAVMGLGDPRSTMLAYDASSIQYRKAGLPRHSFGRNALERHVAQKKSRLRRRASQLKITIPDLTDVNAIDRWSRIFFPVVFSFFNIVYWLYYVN
α1β2δ receptors, sequence (P18506 17-449 partner limits assumed): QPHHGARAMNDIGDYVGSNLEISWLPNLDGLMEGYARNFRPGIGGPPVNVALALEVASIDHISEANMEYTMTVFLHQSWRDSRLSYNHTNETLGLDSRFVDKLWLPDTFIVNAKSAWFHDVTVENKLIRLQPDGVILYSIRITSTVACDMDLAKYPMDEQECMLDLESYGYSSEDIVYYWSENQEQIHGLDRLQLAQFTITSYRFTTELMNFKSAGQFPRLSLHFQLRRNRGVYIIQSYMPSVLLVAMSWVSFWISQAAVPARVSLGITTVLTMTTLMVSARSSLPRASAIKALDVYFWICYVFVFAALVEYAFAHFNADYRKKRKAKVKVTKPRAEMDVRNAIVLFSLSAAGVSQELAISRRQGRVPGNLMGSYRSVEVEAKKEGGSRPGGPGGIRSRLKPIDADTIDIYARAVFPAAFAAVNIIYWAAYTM
α1β3δ receptors, sequence (P62813 28-455): as the sequence (P62813 28-455) above
α1β3δ receptors, sequence (P63079 26-473): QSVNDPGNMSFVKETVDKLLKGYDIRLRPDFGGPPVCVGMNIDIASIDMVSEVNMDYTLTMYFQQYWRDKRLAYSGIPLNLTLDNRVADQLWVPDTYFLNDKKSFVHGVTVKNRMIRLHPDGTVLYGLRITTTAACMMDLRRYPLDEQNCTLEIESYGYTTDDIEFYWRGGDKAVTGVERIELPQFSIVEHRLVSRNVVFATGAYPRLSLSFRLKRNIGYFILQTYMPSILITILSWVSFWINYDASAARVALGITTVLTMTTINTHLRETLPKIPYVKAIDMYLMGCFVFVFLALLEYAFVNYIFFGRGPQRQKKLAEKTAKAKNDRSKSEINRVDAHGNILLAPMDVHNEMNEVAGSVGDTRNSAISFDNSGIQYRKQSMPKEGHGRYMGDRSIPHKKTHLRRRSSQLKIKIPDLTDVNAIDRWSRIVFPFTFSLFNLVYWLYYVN
α1β3δ receptors, sequence (P18506 17-449 partner limits assumed): as the sequence (P18506 17-449 partner limits assumed) above
T1 sequence (P62813 28-455): as the sequence (P62813 28-455) above
T1 sequence (P63079 26-473): as the sequence (P63079 26-473) above
α1S204Cβ3Q64C receptors, sequence (P62813 28-455 S231C): as the sequence (P62813 28-455) above, with S204C counted along it
α1S204Cβ3Q64C receptors, sequence (P63079 26-473 Q89C): as the sequence (P63079 26-473) above, with Q64C counted along it

Structure (SMILES): NCCCC(=O)O [GABA, gamma-aminobutyric acid, reference compound]
GABA-induced current (maximal) (α1β3γ2 receptors [2]): 16 μA
maximal GABA-induced effect (current) (α1β3δ receptors; α1β3δ receptors, GABA alone): about 1 μA
GABA-induced current (maximal) (α1β3 receptors [1]; GABA alone): 8 μA

Structure (SMILES): CCCCNc1c(C(=O)OCC)c(C)nc2c1cnn2CC [tracazolate, 4-(butylamino)-1-ethyl-6-methyl-1H-pyrazolo[3,4-b]pyridine-5-carboxylate, reference compound]
stimulation to % of GABA EC3 (α1β3δ receptors; α1β3δ receptors, 3 μM tracazolate (experiments not shown)): 900 % of GABA EC3

Structure (SMILES): O=C(Nc1c(-c2cccs2)nc2ccccn12)c1ccc(Cl)cc1 [DS2, 4-Chloro-N-[2-(2-thienyl)imidazo[1,-2-a]pyridin-3-yl]benzamide, reference compound]
enhancement of GABA-induced currents (αβδ receptors): dramatically enhanced
stimulation to % of GABA EC3 (α1β3δ receptors; α1β3δ receptors, 1 μM DS2 (experiments not shown)): 400 % of GABA EC3

Continued, in another order:

modulation of GABA EC3 (α1β3δ receptors; α1β3δ receptors): did not significantly modulate
inhibition of the effects of 1 μM DS2 (α1β3δ receptors; [12]): did not inhibit
inhibition of the effects of 3 μM tracazolate (α1β3δ receptors; [12]): did not inhibit
inhibition of the effect of 1 μM LAU 177 (α1β3δ receptors; α1β3δ receptors, increasing concentrations of LAU 157): complete inhibition
modulation of GABA EC3 (α1β2δ receptors; α1β2δ receptors): did not significantly modulate
inhibition of the effect of 1 μM LAU 177 (α1β2δ receptors; α1β2δ receptors, increasing concentrations of LAU 157): complete inhibition
modulation of GABA EC3 (α1β3 receptors [1]): did not significantly modulate
inhibition of the effect of 1 μM LAU 177 (α1β3 receptors [1]; increasing concentrations of LAU 157): complete inhibition
Structure (SMILES): O=c1c2c[nH]c3ccc(Cl)cc3c-2nn1-c1ccc([N+](=O)[O-])cc1 [LAU 157, 8-chloro-2-(4-nitrophenyl)-2H-pyrazolo[4,3-c]quinolin-3(5H)-one]

enhancement of the GABA-induced current (α5β3 receptors): about 528 ± 103 % GABA
stimulation of GABA EC3 (α6β3δ receptors): 1639 ± 244%
stimulation of GABA EC3 (α2β3 receptors): 981 ± 20 % of GABA EC3
stimulation of GABA EC3 (α1S204Cβ3δ receptors [4]): 5278 ± 1008%
EC50 (α1β3δ receptors): 1 µM
enhancement of the conductance induced by maximal GABA concentrations (α1β3δ receptors; α1β3δ receptors, 10 μM LAU 177): about 12 times
change of GABA EC50 by the modulator (α1β3δ receptors; α1β3δ receptors, 10 μM LAU 177, paired Student's t test p>0.05): no significant change
stimulation of GABA EC3 (α1β3δ receptors; α1β3δ receptors): 3285 ± 257%
GABA-induced current in the presence of LAU 177 (α1β3δ receptors; α1β3δ receptors, 1 mM GABA, 10 μM LAU 177): 13 μA
stimulation of GABA EC3 (α3β3 receptors): 913 ± 178 % of GABA EC3
current enhancement in the presence of MTSEA-biotin (α1S204Cβ3Q64C receptors; MTSEA-biotin treated): drastically reduced
efficacy compared to α1β2,3δ receptors (α1β1δ receptors): drastically reduced
stimulation of GABA EC3 (α6β3γ2 receptors [6]): 1622 ± 87%
EC50 (α1β2δ receptors): > 10.7 µM
stimulation of GABA EC3 (α1β2δ receptors; α1β2δ receptors, 10 μM concentration): 2843 ± 396%
stimulation of GABA EC3 after incubation with MTSEA biotin (α1β3Q64Cδ receptors; MTSEA-biotin treated): 1754 ± 568%
stimulation of GABA EC3 (α1β3Q64Cδ receptors; without MTSEA-biotin): 6941 ± 1268%
stimulation of GABA EC3 (α4β3δ receptors; α4β3δ receptors (printed δ4β3δ), 10 μM concentration): 1365 ± 117%
enhancement of GABA-induced currents, up to % of GABA EC3 (α1β3 receptors [1]; concentration dependent, maximum): 1152 ± 145 % of GABA EC3
stimulation of GABA EC3 (α4β3γ2 receptors [8]): 981 ± 52%
Structure (SMILES): COc1ccc2[nH]cc3c(=O)n(-c4ccc(C#N)cc4)nc-3c2c1 [LAU 177, 4-(8-methoxy-3-oxo-3,5-dihydro-2H-pyrazolo[4,3-c]quinolin-2-yl)benzonitrile]
stimulation of GABA EC3 after incubation with MTSEA biotin (α1S204Cβ3δ receptors [3]): 1884 ± 311%
IC50 [5]: 0.00075 ± 0.00081 µM
enhancement of GABA-induced currents compared with α1β3 receptors (α1S204Cβ3Q64C receptors; without MTSEA-biotin): to a similar extent with a comparable potency
stimulation to % of GABA EC3 (α1β3 receptors [7]): 1063 ± 128 % of GABA EC3

stimulation of GABA EC3 (α6β3δ receptors): 1152 ± 106%
stimulation of GABA EC3 (α1β3δ receptors; α1β3δ receptors): 1186 ± 89%
modulation of GABA-induced currents (α4β3δ receptors; α4β3δ receptors, concentration not given): 425 ± 26%
Structure (SMILES): COc1ccc(-n2nc3c4cc(Cl)ccc4[nH]cc-3c2=O)cc1 [PZ-II-028, 8-chloro-2-(4-methoxyphenyl)-2H-pyrazolo[4,3-c]quinolin-3(5H)-one, reference compound]
modulation of GABA-induced currents (α4β3γ2 receptors [9]): 226 ± 14%
stimulation of GABA-induced currents (α1β3γ2 receptors [10]): 939 ± 64
stimulation of GABA-induced current (α6β3γ2 receptors [11]): 1871 ± 28%
